Experimental data published in ChEMBL document CHEMBL3877270, “Biological and structural studies of phosphonium 'masked thiolate' compounds” (Eur J Med Chem, 2017).

Experiments:
[1] = Cytotoxicity against human PC3 cells measured at 72 hrs post dose by Celltiter-Glo luminescent cell viability assay; assay type: functional, cell-based; conditions: PC-3, 72 h
Outline: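 PC3 cells (ATCC; DMEM GlutaMAX high glucose, 10% heat-inactivated FBS, pen/strep, 37 °C, 5% CO2) seeded 10,000/well, adhered overnight, then exposed 0–1000 µM for 24, 48, 72 h. Viability by CellTiter-Glo ATP luminescence after 30 min room-temperature equilibration. Vehicle controls at 0.1–0.001% DMSO. Quadruplicate wells, 3 independent experiments (n = 12). Normalised to control; IC50 from curve fit.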

[2] = Drug uptake in human PC3 cells measured after 90 mins by MALDI-TOF-MS analysis; assay type: ADME, cell-based; conditions: pc-3, 1.5 h
Outline: (§1)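 Trypsinised PC3 cells washed in PBS, resuspended in low-K+ HEPES buffer pH 7.4, 0.5×10^6 cells incubated with compound at 5 µM final, 37 °C, 0–120 min. Cells washed in cold PBS, lysed in cold water, lysate spiked with tetraphenylphosphonium bromide internal standard, α-CHCA matrix, positive-ion MALDI-TOF-MS. Amount from calibration curve built in PC3 lysate; triplicate analyses, three independent experiments.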

[3] = Aqueous solubility of the compound; assay type: physicochemical; conditions: buffer
[4] = Drug uptake in human PC3 cells measured after 30 mins by MALDI-TOF-MS analysis; assay type: ADME, cell-based; conditions: pc-3, 0.5 h; outline: as §1
[5] = Drug uptake in human PC3 cells measured after 10 mins by MALDI-TOF-MS analysis; assay type: ADME, cell-based; conditions: pc-3, 10 min; outline: as §1
[6] = Drug uptake in rat C6 cells at 10 uM measured after 10 to 90 mins by MALDI-TOF-MS analysis relative to tetraphenylphosphonium cation; assay type: ADME, cell-based; conditions: c6, 10 µM

Structure (SMILES)	solubility [3]	IC50 [1] [µM]	also measured
Cc1ccc(-c2nc([P+](c3ccccc3)(c3ccccc3)c3ccccc3)c[se]2)cc1	–	0.4	–
C/C(N)=C/[P+](c1ccccc1)(c1ccccc1)c1ccccc1	–	8	–
Fc1ccc([P+](c2ccccc2)(c2ccccc2)c2ccccc2)cc1 [BFPET]	–	–	Drug uptake [6]: 80%

The next lines start with results.

solubility [3]	Structure (SMILES)	IC50 [1] [µM]	also measured
Soluble	CC(=O)SCCC[P+](c1ccc(F)cc1)(c1ccc(F)cc1)c1ccc(F)cc1.[Br-]	252	Drug uptake [2]: Active
Soluble	CC(=O)SCCC[P+](c1ccccc1)(c1ccccc1)c1ccccc1.[Br-]	67	Drug uptake [4]: Active; Drug uptake [5]: Active
